Data as given in ChEMBL document CHEMBL5055621, “Synthesis and Characterization of the Novel Rodent-Active and CNS-Penetrant P2X7 Receptor Antagonist Lu AF27139” (J Med Chem, 2021).

What was measured:
[1] = Free plasma concentration in rat at 3 mg/kg, po after 2 hrs by ex vivo equilibrium dialysis; type: ADME, organism-based
Outline: (§1)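 Male Sprague–Dawley rats were dosed orally at 1–100 mg/kg, and total plasma concentration was measured at 1 and 2 h. This was multiplied by fraction unbound from ex vivo equilibrium dialysis; mean ± SEM, n = 3 animals.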

[2] = biological target: Adenosine receptor A2a (Homo sapiens) (UniProt P29274); assay: Displacement of [3H]-CGS 21680 from human recombinant adenosine A2A receptor at 10 uM after 120 mins by scintillation counting analysis relative to control
Chain of Adenosine receptor A2a (Homo sapiens) (P29274 whole entry): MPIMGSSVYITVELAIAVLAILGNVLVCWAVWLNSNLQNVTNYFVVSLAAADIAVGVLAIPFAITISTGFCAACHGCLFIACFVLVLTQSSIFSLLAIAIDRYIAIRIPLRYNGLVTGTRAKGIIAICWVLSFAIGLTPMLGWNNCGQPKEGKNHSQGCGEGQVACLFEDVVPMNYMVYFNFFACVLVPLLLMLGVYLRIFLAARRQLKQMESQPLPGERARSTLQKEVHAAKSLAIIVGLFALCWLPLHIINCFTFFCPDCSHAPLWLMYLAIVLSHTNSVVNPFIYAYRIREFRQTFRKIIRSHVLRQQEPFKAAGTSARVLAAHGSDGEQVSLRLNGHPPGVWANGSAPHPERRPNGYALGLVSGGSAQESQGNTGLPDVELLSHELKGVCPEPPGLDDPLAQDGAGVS

[3] = Free plasma concentration in rat at 10 mg/kg, po after 2 hrs by ex vivo equilibrium dialysis; type: ADME, organism-based; outline: as §1
Cytochrome P450 2C8 = biological target: T1, Cytochrome P450 2C8 (Homo sapiens, UniProt P10632); assay: Time dependent inhibition of CYP2C8 (unknown origin) upto 25 uM; type: ADME
T1 sequence (P10632 whole entry): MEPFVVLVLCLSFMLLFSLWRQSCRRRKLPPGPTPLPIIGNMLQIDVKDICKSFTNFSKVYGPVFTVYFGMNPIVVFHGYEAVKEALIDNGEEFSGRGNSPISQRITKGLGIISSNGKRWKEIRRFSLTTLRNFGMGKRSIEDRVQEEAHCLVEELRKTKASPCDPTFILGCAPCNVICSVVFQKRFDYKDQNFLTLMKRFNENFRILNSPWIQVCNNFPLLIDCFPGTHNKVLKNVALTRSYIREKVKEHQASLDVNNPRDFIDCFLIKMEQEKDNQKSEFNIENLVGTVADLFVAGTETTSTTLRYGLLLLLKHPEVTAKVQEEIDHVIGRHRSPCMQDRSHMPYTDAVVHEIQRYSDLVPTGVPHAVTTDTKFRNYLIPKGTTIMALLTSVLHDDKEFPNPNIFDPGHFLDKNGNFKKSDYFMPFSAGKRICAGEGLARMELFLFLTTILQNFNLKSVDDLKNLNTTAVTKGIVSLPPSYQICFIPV

[4] = Free plasma concentration in rat at 1 mg/kg, po after 2 hrs by ex vivo equilibrium dialysis; type: ADME, organism-based; outline: as §1
Cytochrome P450 2B6 = biological target: T2, Cytochrome P450 2B6 (Homo sapiens, UniProt P20813); assay: Inhibition of CYP2B6 (unknown origin) upto 25 uM; type: ADME
T2 sequence (P20813 whole entry): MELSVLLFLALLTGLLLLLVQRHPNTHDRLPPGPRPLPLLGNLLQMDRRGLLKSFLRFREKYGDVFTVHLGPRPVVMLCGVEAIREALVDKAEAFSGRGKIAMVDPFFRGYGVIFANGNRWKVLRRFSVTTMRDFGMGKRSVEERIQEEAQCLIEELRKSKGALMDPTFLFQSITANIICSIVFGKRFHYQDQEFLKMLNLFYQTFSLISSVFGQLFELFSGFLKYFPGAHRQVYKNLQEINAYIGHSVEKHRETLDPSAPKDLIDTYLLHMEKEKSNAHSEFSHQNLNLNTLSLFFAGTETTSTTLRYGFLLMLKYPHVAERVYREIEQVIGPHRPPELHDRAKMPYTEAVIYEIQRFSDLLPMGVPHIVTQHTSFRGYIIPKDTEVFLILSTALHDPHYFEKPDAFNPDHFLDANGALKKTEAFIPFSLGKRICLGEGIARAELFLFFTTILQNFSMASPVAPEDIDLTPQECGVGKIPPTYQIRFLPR

Cytochrome P450 2C9 = Cytochrome P450 2C9 (Homo sapiens, UniProt P11712); assay: Time dependent inhibition of CYP2C9 (unknown origin) upto 25 uM; type: ADME
Chain of Cytochrome P450 2C9 (P11712 whole entry): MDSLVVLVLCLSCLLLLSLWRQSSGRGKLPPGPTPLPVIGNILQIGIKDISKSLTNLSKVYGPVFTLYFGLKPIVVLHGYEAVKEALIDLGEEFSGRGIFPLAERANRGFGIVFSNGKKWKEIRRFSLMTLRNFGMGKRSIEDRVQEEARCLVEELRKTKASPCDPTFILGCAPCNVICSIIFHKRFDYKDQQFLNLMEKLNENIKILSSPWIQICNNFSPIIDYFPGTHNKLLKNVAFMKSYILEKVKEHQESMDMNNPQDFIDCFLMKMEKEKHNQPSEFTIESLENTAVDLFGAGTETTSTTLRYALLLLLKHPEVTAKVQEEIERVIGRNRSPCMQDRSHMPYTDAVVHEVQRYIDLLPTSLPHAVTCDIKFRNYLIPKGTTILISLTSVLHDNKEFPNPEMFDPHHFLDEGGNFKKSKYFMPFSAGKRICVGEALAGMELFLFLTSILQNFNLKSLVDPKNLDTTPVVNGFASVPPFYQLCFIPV

P2X purinoceptor 7 [5] = biological target: T3, P2X purinoceptor 7 (Rattus norvegicus, UniProt Q64663); assay: Displacement of [3H]-A-804598 from rat P2X7 receptor expressed in HEK293 cell membrane by in vitro binding assay; type: cell membranes
T3 sequence (Q64663 whole entry): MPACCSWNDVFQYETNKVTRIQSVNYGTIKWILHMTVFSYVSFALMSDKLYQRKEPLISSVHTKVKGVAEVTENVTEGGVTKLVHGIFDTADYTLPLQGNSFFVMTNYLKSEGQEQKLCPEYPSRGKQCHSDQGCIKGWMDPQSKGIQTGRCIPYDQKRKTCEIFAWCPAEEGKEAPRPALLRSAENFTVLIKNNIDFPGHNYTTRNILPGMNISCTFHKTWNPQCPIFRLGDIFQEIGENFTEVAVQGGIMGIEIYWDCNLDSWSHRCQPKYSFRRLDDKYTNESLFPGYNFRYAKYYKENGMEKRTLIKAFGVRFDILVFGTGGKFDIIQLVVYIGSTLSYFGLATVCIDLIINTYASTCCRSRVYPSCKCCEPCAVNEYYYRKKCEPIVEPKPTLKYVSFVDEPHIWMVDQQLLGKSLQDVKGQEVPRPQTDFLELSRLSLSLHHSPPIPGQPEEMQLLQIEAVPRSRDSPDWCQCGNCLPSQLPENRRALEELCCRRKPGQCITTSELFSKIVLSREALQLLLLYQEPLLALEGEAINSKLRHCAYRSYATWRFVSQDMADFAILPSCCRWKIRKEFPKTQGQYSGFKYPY

Cytochrome P450 2C19 = Cytochrome P450 2C19 (Homo sapiens, UniProt P33261); assay: Time dependent inhibition of CYP2C19 (unknown origin) upto 25 uM; type: ADME
Chain of Cytochrome P450 2C19 (P33261 whole entry): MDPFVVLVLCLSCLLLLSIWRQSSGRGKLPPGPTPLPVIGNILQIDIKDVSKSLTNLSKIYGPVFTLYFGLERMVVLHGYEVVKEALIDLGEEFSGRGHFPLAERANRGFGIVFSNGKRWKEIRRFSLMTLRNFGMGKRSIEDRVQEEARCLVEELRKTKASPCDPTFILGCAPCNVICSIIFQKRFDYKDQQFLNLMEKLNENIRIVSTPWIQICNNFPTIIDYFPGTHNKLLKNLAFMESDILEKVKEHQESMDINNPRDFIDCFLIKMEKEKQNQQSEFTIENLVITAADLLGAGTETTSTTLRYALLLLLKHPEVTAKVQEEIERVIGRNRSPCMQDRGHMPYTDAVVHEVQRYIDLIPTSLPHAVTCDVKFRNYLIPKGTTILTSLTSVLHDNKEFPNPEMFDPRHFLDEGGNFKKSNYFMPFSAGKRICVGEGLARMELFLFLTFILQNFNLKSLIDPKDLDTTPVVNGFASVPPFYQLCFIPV

[6] = Metabolic stability in rat hepatocytes assessed as intrinsic clearance at 1 uM measured after 2 hrs; type: ADME, cell-based, Hepatocyte; details: read-out: CLH (converted)
[7] = AUC (0 to 8 hr) in male rat at 150 mg/kg, po after 7 days; type: ADME, organism-based; design: time 7 day, dose 150 mg/kg, route po; details: in vivo
Outline: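 Oral dosing in male Sprague-Dawley rats (150−200 g, 7-day acclimation, standard housing) in a 7-day exploratory toxicology study.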

P2X purinoceptor 7 [8] = biological target: T4, P2X purinoceptor 7 (Homo sapiens, UniProt Q99572); assay: Displacement of [3H]-A-804598 from human P2X7 receptor expressed in HEK293 cell membrane by in vitro binding assay; type: cell membranes
T4 sequence (Q99572 whole entry): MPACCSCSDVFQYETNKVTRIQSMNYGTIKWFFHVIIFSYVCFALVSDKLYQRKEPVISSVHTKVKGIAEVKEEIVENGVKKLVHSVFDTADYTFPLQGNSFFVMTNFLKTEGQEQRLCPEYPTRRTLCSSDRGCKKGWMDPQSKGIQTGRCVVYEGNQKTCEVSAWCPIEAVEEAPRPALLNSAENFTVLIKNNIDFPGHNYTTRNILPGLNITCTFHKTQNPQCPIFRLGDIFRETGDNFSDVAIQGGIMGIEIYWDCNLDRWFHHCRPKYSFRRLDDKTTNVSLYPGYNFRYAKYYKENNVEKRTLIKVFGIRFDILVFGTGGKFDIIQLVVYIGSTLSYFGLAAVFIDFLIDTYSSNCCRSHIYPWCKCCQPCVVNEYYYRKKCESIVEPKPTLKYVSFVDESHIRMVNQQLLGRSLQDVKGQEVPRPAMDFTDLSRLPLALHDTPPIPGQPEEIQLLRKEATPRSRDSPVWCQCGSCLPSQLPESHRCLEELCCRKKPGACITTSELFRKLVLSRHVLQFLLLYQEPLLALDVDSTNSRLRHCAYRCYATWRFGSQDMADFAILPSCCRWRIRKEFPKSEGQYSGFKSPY

[9] = Free plasma concentration in rat at 30 mg/kg, po after 1 hr by ex vivo equilibrium dialysis; type: ADME, organism-based; outline: as §1
[10] = Cmax in male rat at 3 mg/kg, po after 7 days; type: ADME, organism-based; design: dose 3 mg/kg, time 7 day, route po; details: in vivo

## O=C(NC[C@H](c1ccc(Cl)cc1)N1CCOCC1)c1sc(-c2ncccn2)nc1C(F)(F)F
[1]
  Cp(f): 91.4 nM
[2]
  inhibition: 34%
[3]
  Cp(f): 164 nM
Cytochrome P450 2C8
  TDI: Not Active
[4]
  Cp(f): 22.8 nM
Cytochrome P450 2B6
  inhibition (INH): Not Active
Cytochrome P450 2C9
  TDI: Not Active
P2X purinoceptor 7 [5]
  Ki: 13 nM
Cytochrome P450 2C19
  TDI: Not Active
[6]
  CLint scaled at 1 µM: 80 mL/min/kg
[7]
  AUC at 168 h: 210 µM·h
P2X purinoceptor 7 [8]
  Ki: 55 nM
[9]
  Cp(f): 414 nM
[10]
  Cmax: 4640 nM
